Test results from publication PMC4486003 (Biomaterials, 2015).

Experiments:
[1] = tested on: fibrin network; details: cited from earlier work
[2] = tested on: hole B; details: knob B mimic derived from chicken; ref [19], [20]; cited from earlier work
[3] = biological target: T1, fibrinogen Fragment D (Homo sapiens, UniProt P02671+P02675+P02679); test: Surface plasmon resonance; assay type: binding; details: SPR; concentrations 5 μM to 1.5 mM
T1 sequence (P02675 164-491 limits assumed): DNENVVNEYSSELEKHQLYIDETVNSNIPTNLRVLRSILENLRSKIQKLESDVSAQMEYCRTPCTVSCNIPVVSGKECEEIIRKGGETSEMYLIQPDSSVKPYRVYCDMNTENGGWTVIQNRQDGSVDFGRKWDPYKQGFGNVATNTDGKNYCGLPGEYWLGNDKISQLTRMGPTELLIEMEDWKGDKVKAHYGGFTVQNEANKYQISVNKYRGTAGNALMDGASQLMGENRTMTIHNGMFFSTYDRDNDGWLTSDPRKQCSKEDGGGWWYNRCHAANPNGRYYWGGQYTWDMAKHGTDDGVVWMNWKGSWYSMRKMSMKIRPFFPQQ
T1 sequence (P02679 89-432 partner limits assumed): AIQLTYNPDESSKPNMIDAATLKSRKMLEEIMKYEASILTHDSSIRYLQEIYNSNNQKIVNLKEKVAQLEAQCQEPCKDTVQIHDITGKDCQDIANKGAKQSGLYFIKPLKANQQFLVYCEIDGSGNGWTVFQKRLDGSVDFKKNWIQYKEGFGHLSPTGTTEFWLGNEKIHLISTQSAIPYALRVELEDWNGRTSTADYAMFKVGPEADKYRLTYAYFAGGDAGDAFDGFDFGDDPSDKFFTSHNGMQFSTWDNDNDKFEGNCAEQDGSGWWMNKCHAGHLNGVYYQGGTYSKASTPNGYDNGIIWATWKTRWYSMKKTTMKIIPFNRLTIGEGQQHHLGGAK
T1 sequence (P02671 124-225 partner limits assumed): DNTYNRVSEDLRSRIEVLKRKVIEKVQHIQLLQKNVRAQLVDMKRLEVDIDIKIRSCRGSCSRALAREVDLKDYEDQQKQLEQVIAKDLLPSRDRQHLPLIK
Outline: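 Fragment D came from human fibrinogen (2 mg/mL) digested overnight at room temperature with plasmin (0.1 U/mL), then isolated on GPRPAA beads. It was covalently coupled to self-assembled-monolayer gold chips to about 1500 RU in 3 flow cells, with 1 reference cell. Test compound was run at five concentrations (5 μM–1.5 mM) in duplicate: 25 μL/min for 4 min, then 5 min dissociation. Kinetic models were fitted and judged by residuals.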

[4] = tested on: single fibrin fibers; test: Single fibrin fiber breaking strain/extensibility; parameters: species or system human; details: for average single fiber breaking strain: percentage of original fiber length, 305 nm/s
Outline: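 Fibrinogen and test compound were preincubated at 37°C for 15 min at pH 7.4 (140 mM NaCl, 10 mM HEPES, 5 mM CaCl₂); test compound finals were 1 mM, 250 μM and 100 μM. Thrombin and FXIII were added (finals: fibrinogen 3.2 μM, 0.3 NIH u/ml, 9.00 Loewy u/ml). Clots formed 75 min on striated substrates and were bead-labelled. An AFM tip stretched single fibers at 305 nm/s until rupture. Strain = (L′−L_initial)/L_initial, given as % of original length.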

[5] = biological target: T2, fibrin polymerization (Homo sapiens, UniProt P02671+P02675+P02679); test: Percent clottable protein; assay type: biochemical; details: from percent clottability
T2 sequence (P02675 45-491 limits assumed): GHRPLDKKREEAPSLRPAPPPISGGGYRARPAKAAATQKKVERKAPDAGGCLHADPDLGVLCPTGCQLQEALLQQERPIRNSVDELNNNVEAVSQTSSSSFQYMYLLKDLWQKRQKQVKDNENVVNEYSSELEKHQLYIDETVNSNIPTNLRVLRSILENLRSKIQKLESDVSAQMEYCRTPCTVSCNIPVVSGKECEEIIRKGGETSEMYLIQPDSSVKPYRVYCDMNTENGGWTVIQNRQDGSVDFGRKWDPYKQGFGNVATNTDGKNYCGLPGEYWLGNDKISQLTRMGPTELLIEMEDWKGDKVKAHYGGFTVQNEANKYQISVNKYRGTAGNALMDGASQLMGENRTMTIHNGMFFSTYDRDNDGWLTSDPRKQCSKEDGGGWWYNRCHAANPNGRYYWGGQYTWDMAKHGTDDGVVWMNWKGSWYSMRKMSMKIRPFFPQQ
T2 sequence (P02679 27-433 partner limits assumed): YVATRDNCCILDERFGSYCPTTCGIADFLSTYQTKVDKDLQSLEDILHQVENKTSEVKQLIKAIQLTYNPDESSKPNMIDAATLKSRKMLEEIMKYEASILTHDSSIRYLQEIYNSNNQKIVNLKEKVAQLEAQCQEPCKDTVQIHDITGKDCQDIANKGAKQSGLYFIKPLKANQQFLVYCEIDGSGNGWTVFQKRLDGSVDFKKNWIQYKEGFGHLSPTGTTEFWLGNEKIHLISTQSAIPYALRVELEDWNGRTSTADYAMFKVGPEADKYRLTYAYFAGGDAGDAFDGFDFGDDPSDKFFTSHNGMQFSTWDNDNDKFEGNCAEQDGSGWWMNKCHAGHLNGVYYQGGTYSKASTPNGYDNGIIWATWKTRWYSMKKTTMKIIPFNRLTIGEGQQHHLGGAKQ
T2 sequence (P02671 36-866 partner limits assumed): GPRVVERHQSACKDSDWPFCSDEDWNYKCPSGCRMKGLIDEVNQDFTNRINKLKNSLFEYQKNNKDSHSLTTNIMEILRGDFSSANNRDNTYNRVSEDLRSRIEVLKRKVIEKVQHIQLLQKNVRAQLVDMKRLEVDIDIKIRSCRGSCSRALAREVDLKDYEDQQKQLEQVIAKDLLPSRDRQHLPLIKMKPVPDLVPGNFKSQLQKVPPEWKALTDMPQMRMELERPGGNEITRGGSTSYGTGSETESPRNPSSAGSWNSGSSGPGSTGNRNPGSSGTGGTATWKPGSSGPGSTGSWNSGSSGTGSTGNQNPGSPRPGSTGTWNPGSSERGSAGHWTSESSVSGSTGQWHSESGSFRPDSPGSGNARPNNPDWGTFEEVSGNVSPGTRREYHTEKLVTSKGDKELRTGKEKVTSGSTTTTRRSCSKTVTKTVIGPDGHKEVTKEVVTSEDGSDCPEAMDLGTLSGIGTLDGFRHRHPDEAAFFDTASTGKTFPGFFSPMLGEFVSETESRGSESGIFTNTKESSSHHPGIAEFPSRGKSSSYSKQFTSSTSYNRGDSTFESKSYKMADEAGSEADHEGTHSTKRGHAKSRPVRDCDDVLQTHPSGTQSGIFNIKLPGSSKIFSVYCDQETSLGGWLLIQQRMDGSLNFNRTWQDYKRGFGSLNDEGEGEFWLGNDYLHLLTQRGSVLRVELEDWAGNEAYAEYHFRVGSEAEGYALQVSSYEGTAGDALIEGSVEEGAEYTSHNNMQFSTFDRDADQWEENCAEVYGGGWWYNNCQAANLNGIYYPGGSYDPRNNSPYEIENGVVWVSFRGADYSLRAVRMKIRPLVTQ
Outline: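 Test compound at final 1, 0.25 or 0.1 mM was added to clots at pH 7.4 (25 mM HEPES, 150 mM NaCl) with final fibrinogen 1 mg/mL, thrombin 0.25 U/mL and CaCl₂ 5 mM. A350 was read every minute for 1 h. Clot liquor was then assayed for total protein (Quant-it). Percent clottable protein was computed against fibrinogen-only, no-thrombin samples.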

[6] = tested on: fibrin polymerization; details: high concentrations; ref [15]; cited from earlier work
[7] = biological target: human fibrinogen Fragment D (human); test: SPR
[8] = 1:1 molar ratio fibrinogen:knob mimic, ref [11]

In the case of GHRPY [reference compound], the “network structure and fibrinolysis” value ([1]; bovine knob B mimic, ref [18], [21]) is given as “altered network structure and delayed fibrinolysis”.

In the case of AHRP, the binding specificity [2] is listed as “only bind to hole B”.

For AHRPYAAC-PEG, the “binding to fragment D (in words)” value [3] was “at a minimum, micromolar concentrations of PEGylated knob B peptides are required to observe binding to fibrinogen”, the “average single fiber breaking strain” value ([4]; 100 μM) was 171% and the “average single fiber breaking strain” value ([4]; 250 μM) was 164%. The “average single fiber breaking strain” value ([4]; 1 mM) was 202%, the “increase of average breaking strain vs unmodified fibrin fibers” value ([4]; 1 mM, stretched at 305 nm/s) was 20% and the “fiber extensibility (in words)” value ([4]; concentrations above its Kd) was “increase extensibility of fibers”. The “fiber extensibility (in words)” value ([4]; concentrations near its Kd) was “decreases the extensibility of fibers”, the “complex modulus (G*)” value [1, 8] was “increased the complex modulus” and the susceptibility to degradation [1, 8] was “decreased susceptibility to degradation”.

With GPSPFPAC the “effect on polymerization (in words)” value ([5]; all concentrations tested) was “not significantly affected”.

For GPSPFPAC-PEG, the “inhibition of polymerization (in words)” value ([5]; 1 mM) was “significantly inhibited”.

In the case of Gly-Pro-Arg-Pro [GPRP], the fibrin polymerization [6] is listed as “polymerization is inhibited”.

B1: PEGylated knob B peptide AHRPYAAC-PEG (peptide)
peptide: AHRPYAAC
modifications: not fully specified; 5 kDa maleimide-PEG conjugated to the cysteine-terminated peptide
B1 gave a Kd1 (2-site model, higher-affinity site, assumed knob B:hole b) [7] of 57 µM.
